Laboratory results taken from PMC9827282 (RSC Advances, 2023).
Where two headings read alike, the source gives them in different places. Blank lines part the entries; values can stand above or below the compound they belong to.

Legend:
[1] = test system: XO; conditions: cited from earlier work
[2] = molecular target: T1, XO (isolated from bovine milk) (Bos taurus, UniProt P80457); experiment: XO inhibition assay; format: biochemical
[3] = molecular target: T1, XO (isolated from bovine milk); experiment: Enzyme kinetic studies; format: biochemical
Procedure, shortened: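 Bovine milk XO. Reversibility: xanthine held at 0.25 mM, XO varied 0.03–0.15 U mL−1 (five levels), test compound at 0, 10, 20 and 30 μM, velocity plotted against [XO]. Inhibition type: XO 0.025 U mL−1, xanthine 0.0625–0.1875 mM, same compound levels. Lineweaver–Burk double-reciprocal analysis, with linear secondary replots of slope and Y-intercept against [compound].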

[4] = molecular target: T1, XO (isolated from bovine milk); experiment: Fluorescence titrations; format: binding; conditions: for Kd: binding constant K
Procedure, shortened: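 Intrinsic fluorescence of bovine milk XO (0.16 U mL−1) titrated with test compound at 0–26.7 μM, at 298, 304 and 310 K. Excitation 280 nm, emission 300–500 nm, slit 5.0 nm. Mixtures equilibrated 30 min before reading. Compound-only control at each concentration; PBS blank for background correction. Final DMSO below 1%.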

[5] = molecular target: T1, XO (isolated from bovine milk); experiment: Fourier translation infrared spectroscopy, secondary structure of XO; conditions: XO 0.5 U mL^−1 with AUR
Procedure, shortened: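 FT-IR of bovine milk XO (0.5 U mL−1), alone and with test compound (200 μM), at room temperature. Spectra collected over 1800–1400 cm−1 at 4 cm−1 resolution, 128 scans co-added, background subtracted. Secondary-structure fractions quantified by split-peak fitting of the amide I band (1600–1700 cm−1).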

[6] = 298, 304 and 310 K (taken as constant)

T1 sequence (P80457 whole entry): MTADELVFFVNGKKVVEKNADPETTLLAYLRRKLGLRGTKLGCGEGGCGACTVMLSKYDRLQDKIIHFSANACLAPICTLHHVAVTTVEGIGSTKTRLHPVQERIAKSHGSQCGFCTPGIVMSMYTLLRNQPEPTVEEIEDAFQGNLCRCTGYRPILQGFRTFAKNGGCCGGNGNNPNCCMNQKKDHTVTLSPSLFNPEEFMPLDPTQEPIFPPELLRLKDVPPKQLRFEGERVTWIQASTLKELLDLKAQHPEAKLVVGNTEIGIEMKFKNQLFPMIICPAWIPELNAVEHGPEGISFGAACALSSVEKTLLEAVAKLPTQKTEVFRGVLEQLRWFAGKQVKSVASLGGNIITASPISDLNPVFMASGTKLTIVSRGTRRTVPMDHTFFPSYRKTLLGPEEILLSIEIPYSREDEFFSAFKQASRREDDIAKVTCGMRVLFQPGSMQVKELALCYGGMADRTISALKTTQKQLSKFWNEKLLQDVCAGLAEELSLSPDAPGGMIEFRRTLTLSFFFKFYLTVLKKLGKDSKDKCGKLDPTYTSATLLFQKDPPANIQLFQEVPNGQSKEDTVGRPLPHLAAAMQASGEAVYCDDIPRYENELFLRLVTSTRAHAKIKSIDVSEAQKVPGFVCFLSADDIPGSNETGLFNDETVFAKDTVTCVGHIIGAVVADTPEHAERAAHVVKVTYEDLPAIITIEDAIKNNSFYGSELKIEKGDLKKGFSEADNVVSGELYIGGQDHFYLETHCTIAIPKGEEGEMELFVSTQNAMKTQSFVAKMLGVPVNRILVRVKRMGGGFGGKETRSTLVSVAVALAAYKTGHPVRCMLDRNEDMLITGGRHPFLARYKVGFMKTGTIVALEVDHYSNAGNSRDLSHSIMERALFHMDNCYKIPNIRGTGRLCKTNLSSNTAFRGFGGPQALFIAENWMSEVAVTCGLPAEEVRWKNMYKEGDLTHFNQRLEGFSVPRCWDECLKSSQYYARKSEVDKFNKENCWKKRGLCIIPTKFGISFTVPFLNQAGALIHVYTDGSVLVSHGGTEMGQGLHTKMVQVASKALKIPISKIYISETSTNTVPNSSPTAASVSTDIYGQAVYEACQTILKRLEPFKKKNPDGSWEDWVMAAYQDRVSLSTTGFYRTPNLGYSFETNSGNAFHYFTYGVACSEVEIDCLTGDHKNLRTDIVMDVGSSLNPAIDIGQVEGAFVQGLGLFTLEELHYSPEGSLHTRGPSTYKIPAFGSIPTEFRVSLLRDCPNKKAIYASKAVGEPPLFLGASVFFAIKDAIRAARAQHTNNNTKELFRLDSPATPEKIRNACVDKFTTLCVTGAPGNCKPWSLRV

Structure (SMILES): O=c1c(O)c(-c2ccc(O)c(O)c2)oc2cc(O)cc(O)c12 [Quercetin, quercetin]
- inhibition type [1]: mixed-type
- IC50 ([1]; ref 18 (Zhang et al.)): 2.74 ± 0.04 µM

- IC50 [2]: 7.62 ± 0.401 µM
- Ki [3]: 1.8 µM
- ratio (α) of Kis to Ki [3]: 0.31
- uncompetitive inhibition constant (Kis) ([3]; binding to XO–xanthine complex): 0.56 µM
- inhibition reversibility ([3]; plots of v vs [XO], AUR 0–30 μM, xanthine 0.25 mM): reversible
- fluorescence quenching mechanism [4]: static quenching process
- ΔH [4, 6]: 3.1 kcal/mol
- ΔS [4, 6]: 121.95 J mol^−1 K^−1
- lg K ([4]; 298 K): 4.096
- number of binding sites n ([4]; 298 K): 0.977
- quenching constant Ksv ([4]; 298 K): 16190 L/mol
- lg K ([4]; 304 K): 4.155
- number of binding sites n ([4]; 304 K): 0.993
- quenching constant Ksv ([4]; 304 K): 15450 L/mol
- ΔG ([4]; 304 K): -8.858 kcal/mol
- lg K ([4]; 310 K): 4.184
- number of binding sites n ([4]; 310 K): 1.006
- quenching constant Ksv ([4]; 310 K): 14370 L/mol
- ΔG ([4]; 310 K): -9.032 kcal/mol
- Kd ([4]; 298 K): 80.2 µM
- Kd ([4]; 304 K): 70 µM
- Kd ([4]; 310 K): 65.4 µM
- β-Sheet content of XO ([5]; free XO 17.50): 12.07%
- β-Turn content of XO ([5]; free XO 40.37): 23.31%
- α-Helix and random structure content of XO ([5]; free XO 42.13): 64.62%
Structure (SMILES): O=C1/C(=C/c2ccc(O)c(O)c2)Oc2cc(O)cc(O)c21 [AUR, Aureusidin]
- inhibition type ([3]; Lineweaver–Burk plot, XO 0.025 U mL^−1, AUR 0–30 μM): mixed-type (competitive and noncompetitive)

Structure (SMILES): O=C1/C(=C/c2ccc(O)c(O)c2)Oc2cc(O)ccc21 [sulfuretin]
- IC50 ([1]; ref 24 (Muzychka et al.)): 3.1 ± 0.38 µM
